Measurements published in ChEMBL document CHEMBL1140012, “Rapid hit to lead evaluation of pyrazolo[3,4-d]pyrimidin-4-one as selective and orally bioavailable mGluR1 antagonists” (Bioorg Med Chem Lett, 2007).
≈ marks a conversion by molar mass, not a printed value.

Legend:
[1] = biological target: Metabotropic glutamate receptor 1 (Homo sapiens, UniProt Q13255); assay: Antagonist activity at human mGluR1 receptor expressed in […] cells assessed as inhibition of glutamate-induced calcium flux by FLIPR assay; type: functional, cell-based
Procedure, shortened: (§1)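 1321N1 cells transfected with human mGluR1 or human mGluR5 and co-expressing rat GLAST were used in a FLIPR calcium influx assay. Calcium flux was induced by 10 μM glutamate. IC50 is the concentration blocking 50% of that flux, given as the mean ± SEM of at least three determinations.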

[2] = biological target: Metabotropic glutamate receptor 5 (Homo sapiens, UniProt P41594); assay: Antagonist activity at human mGluR5 receptor expressed in […] cells assessed as inhibition of glutamate-induced calcium flux by FLIPR assay; type: functional, cell-based; procedure, shortened: as §1
[3] = Metabolic stability assessed as intrinsic clearance in rat liver microsomes; type: ADME, Microsome
Procedure, shortened: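 Intrinsic clearance was measured in rat liver microsomes and reported as scaled intrinsic clearance.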

[4] = Aqueous solubility of the compound; type: physicochemical; conditions: buffer
[5] = Permeability of the compound; type: ADME; conditions: not told; read-out: permeability
Procedure, shortened: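 Passive membrane permeability was measured and reported in ×10^-6 cm/s.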

[6] = Tmax in Sprague-Dawley rat at 1 mg/kg, po; type: ADME, organism-based; set-up: dose 1 mg/kg, route oral; conditions: in vivo
[7] = test system: Rattus norvegicus; assay: Clearance in Sprague-Dawley rat at 1 mg/kg, iv; type: ADME, organism-based; set-up: dose 1 mg/kg, route intravenous; conditions: in vivo
[8] = AUC in Sprague-Dawley rat at 1 mg/kg, iv; type: ADME, organism-based; set-up: dose 1 mg/kg, route intravenous; conditions: plasma
[9] = AUC in Sprague-Dawley rat at 1 mg/kg, po; type: ADME, organism-based; set-up: dose 1 mg/kg, route oral; conditions: plasma
[10] = test system: Rattus norvegicus; assay: (§2) Cmax in Sprague-Dawley rat at 1 mg/kg, ip; type: ADME, organism-based; set-up: dose 1 mg/kg, route intraperitoneal; conditions: in vivo
[11] = Oral bioavailability in Sprague-Dawley rat at 1 mg/kg; type: ADME, organism-based; conditions: in vivo
[12] = Volume of distribution at terminal phase in Sprague-Dawley rat at 1 mg/kg, iv; type: ADME, organism-based; set-up: dose 1 mg/kg, route intravenous; conditions: in vivo, read-out: Vbeta
[13] = test system: Rattus norvegicus; assay: (§3) Tmax in Sprague-Dawley rat at 1 mg/kg, ip; type: ADME, organism-based; set-up: dose 1 mg/kg, route intraperitoneal; conditions: in vivo
[14] = Bioavailability in Sprague-Dawley rat at 1 mg/kg, ip; type: ADME, organism-based; conditions: in vivo
[15] = test system: Rattus norvegicus; assay: (§4) AUC in Sprague-Dawley rat at 1 mg/kg, ip; type: ADME, organism-based, Plasma; set-up: dose 1 mg/kg, route intraperitoneal; conditions: in vivo
[16] = Half life in Sprague-Dawley rat at 1 mg/kg, po; type: ADME, organism-based; set-up: dose 1 mg/kg, route oral; conditions: in vivo
[17] = Cmax in Sprague-Dawley rat at 1 mg/kg, po; type: ADME, organism-based; set-up: dose 1 mg/kg, route oral; conditions: in vivo
[18] = test system: Rattus norvegicus; assay: (§5) Half life in Sprague-Dawley rat at 1 mg/kg, ip; type: ADME, organism-based; set-up: dose 1 mg/kg, route intraperitoneal; conditions: in vivo
[19] = Half life in Sprague-Dawley rat at 1 mg/kg, iv; type: ADME, organism-based; set-up: dose 1 mg/kg, route intravenous; conditions: in vivo
[20] = as §2; type: ADME, organism-based; set-up: dose 1 mg/kg, route intraperitoneal; conditions: Sprague-Dawley, in vivo
[21] = as §3; type: ADME, organism-based; set-up: dose 1 mg/kg, route intraperitoneal; conditions: Sprague-Dawley, in vivo
[22] = as §4; type: ADME, organism-based, Plasma; set-up: dose 1 mg/kg, route intraperitoneal; conditions: Sprague-Dawley, plasma
[23] = as §5; type: ADME, organism-based; set-up: dose 1 mg/kg, route intraperitoneal; conditions: Sprague-Dawley, in vivo

Sequence of Metabotropic glutamate receptor 5 (P41594 whole entry): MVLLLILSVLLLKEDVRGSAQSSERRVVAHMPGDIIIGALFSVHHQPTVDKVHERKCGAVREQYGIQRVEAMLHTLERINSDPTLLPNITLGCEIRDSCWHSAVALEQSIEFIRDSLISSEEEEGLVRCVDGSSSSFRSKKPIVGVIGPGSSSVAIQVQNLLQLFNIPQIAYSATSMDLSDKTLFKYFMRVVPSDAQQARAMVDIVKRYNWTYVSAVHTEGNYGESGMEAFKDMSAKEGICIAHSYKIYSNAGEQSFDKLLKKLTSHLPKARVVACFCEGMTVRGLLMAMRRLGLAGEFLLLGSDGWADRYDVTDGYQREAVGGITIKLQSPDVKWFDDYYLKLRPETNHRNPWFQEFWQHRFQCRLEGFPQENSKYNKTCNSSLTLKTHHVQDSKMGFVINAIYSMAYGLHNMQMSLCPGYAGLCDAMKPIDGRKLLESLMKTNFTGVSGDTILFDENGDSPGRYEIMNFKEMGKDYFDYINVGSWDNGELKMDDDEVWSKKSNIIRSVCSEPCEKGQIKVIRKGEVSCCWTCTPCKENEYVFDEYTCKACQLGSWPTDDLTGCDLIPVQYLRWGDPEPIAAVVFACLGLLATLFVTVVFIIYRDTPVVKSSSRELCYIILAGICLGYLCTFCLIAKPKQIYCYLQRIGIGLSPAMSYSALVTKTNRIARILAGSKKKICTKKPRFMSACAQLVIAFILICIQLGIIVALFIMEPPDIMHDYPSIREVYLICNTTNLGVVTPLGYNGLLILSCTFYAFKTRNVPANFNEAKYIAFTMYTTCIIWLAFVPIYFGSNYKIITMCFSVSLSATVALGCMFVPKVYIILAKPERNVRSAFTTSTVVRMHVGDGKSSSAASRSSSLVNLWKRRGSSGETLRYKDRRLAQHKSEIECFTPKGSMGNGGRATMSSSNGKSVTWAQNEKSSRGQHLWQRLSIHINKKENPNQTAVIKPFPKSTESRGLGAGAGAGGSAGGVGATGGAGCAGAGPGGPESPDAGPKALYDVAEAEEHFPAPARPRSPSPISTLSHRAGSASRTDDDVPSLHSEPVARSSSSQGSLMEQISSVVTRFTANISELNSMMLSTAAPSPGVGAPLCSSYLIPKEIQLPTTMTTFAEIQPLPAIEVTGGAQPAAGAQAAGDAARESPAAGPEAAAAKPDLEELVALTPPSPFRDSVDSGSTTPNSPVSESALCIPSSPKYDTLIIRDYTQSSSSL
Sequence of Metabotropic glutamate receptor 1 (Q13255 whole entry): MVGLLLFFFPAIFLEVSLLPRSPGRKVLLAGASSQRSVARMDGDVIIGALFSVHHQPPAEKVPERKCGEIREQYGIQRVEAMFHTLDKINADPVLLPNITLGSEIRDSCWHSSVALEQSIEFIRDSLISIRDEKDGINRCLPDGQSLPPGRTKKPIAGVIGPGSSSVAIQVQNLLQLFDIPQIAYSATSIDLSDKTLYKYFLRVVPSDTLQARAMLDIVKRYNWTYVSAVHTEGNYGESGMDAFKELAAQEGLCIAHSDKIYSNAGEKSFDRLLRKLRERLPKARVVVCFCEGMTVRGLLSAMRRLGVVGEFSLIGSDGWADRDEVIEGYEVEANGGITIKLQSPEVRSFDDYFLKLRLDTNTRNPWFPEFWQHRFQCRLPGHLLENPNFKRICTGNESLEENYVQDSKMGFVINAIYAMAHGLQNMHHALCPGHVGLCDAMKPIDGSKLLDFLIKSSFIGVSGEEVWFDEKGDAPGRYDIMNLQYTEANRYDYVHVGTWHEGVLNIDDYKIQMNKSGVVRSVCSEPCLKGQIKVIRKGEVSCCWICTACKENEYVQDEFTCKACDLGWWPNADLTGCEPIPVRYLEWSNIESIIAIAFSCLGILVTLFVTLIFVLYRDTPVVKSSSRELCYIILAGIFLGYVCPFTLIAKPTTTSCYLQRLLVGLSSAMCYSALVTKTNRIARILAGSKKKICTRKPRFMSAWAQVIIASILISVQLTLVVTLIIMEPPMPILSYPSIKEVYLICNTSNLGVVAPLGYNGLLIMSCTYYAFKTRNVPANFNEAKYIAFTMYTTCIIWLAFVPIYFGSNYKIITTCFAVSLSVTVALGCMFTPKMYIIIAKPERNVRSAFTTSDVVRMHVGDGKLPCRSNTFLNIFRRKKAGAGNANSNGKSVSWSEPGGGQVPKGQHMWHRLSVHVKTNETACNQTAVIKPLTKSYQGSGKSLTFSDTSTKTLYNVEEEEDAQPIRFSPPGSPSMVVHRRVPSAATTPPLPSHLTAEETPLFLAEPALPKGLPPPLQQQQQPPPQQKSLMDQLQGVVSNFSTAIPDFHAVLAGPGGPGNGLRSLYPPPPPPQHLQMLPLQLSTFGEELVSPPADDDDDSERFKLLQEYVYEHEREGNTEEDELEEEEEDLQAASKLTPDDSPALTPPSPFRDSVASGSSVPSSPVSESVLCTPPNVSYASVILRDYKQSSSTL

Compound	IC50 [1] [nM]	IC50 [2] [µM]	CLint scaled [3] [mL/min/kg]	solubility [4] [µM]	Papp [5] [×10⁻⁶ cm/s]	further results
Cc1nc2c(cnn2-c2ccc(S(N)(=O)=O)cc2)c(=O)n1-c1ccc(Cl)cc1	1410	> 100	–	–	–	–
Cc1nc2c(cnn2-c2ccccn2)c(=O)n1-c1ccc(Cl)cc1	> 100000	> 100	–	–	–	–
Cc1nc2c(cnn2-c2ccccc2)c(=O)n1N1CCCCCC1	240	3.6	–	–	–	–
Cc1nc2c(cnn2CC2CCCCC2)c(=O)n1-c1ccc(Cl)cc1	> 100000	> 100	–	–	–	–
Cc1ccccc1-n1ncc2c(=O)n(-c3ccc(Cl)cc3)c(C)nc21	350	9.5	–	–	–	–
Cc1nc2c(cnn2-c2ccccc2)c(=O)n1-c1ccc(Cl)c(F)c1	800	> 100	183	18 (≈ 6.39 µg/mL)	–	–
Cc1nc2c(cnn2-c2ccccc2)c(=O)n1C1CCCCCC1	760	–	–	–	–	–
Cc1nc2c(cnn2-c2cncnc2)c(=O)n1-c1ccc(Cl)cc1	9800	> 100	–	–	–	–
Cc1nc2c(cnn2-c2ccccc2)c(=O)n1-c1ccc(Cl)cc1	242	9.6	117	18 (≈ 6.06 µg/mL)	29.6	–
Cc1nc2c(cnn2-c2ccccc2)c(=O)n1N1CCCCC1	91	2.8	1800	19 (≈ 5.88 µg/mL)	5.49	–
Cc1nc2c(cnn2-c2ccccc2)c(=O)n1-c1ccc(Br)cc1	78	> 100	115	14 (≈ 5.34 µg/mL)	19.4	Tmax [6]: 1.3 h; clearance [7]: 0.8 L/h/kg; AUC [8]: 1280 ng·h/mL; AUC [9]: 100 ng·h/mL; Cmax [10]: 0.17 µg/mL; bioavailability [11]: 8%; Vd [12]: 3.1 L/kg; Tmax [13]: 15 min; bioavailability [14]: 30%; AUC [15]: 389 ng·h/mL; half-life [16]: 78 min; Cmax [17]: 30 ng/mL; t1/2 [18]: 15 min; half-life [19]: 150 min
Cc1nc2c(cnn2-c2ccccc2)c(=O)n1-c1ccc(O)cc1	2400	> 100	–	–	–	–
Cc1nc2c(cnn2-c2ccccc2)c(=O)n1-c1ccc(OC(F)(F)F)cc1	> 100000	> 100	–	–	–	–
Cc1nc2c(cnn2-c2cccc(S(N)(=O)=O)c2)c(=O)n1-c1ccc(Cl)cc1	127	> 100	< 41.7	42 (≈ 17.5 µg/mL)	17.6	Tmax [6]: 1.2 h; clearance [7]: 0.2 L/h/kg; AUC [8]: 6150 ng·h/mL; AUC [9]: 6240 ng·h/mL; Cmax [20]: 1540 ng/mL; Vd [12]: 0.4 L/kg; Tmax [21]: 1.7 h; AUC [22]: 7790 ng·h/mL; half-life [16]: 72 min; Cmax [17]: 2100 ng/mL; half-life [23]: 102 min; half-life [19]: 90 min
Cc1nc2c(cnn2-c2ccccc2)c(=O)n1-c1ccc(S(N)(=O)=O)cc1	> 100000	> 100	–	–	–	–
Cc1nc2c(cnn2-c2ccc(Cl)cc2)c(=O)n1-c1ccc(Cl)cc1	1100	> 100	–	–	–	–
Cc1nc2c(cnn2-c2cccnc2)c(=O)n1-c1ccc(Cl)cc1	230	> 100	66.7	73 (≈ 24.7 µg/mL)	21.4	–
Cc1nc2c(cnn2-c2cccc(Cl)c2)c(=O)n1-c1ccc(Cl)cc1	220	> 100	183	11 (≈ 4.08 µg/mL)	5.6	–
Cc1nc2c(cnn2-c2cnccn2)c(=O)n1-c1ccc(Cl)cc1	> 100000	> 100	–	–	–	–
Cc1nc2c(cnn2C2CCCCCC2)c(=O)n1-c1ccc(Cl)cc1	520	> 100	–	–	–	–
Cc1cccc(-n2ncc3c(=O)n(-c4ccc(Cl)cc4)c(C)nc32)c1	180	> 100	400	30 (≈ 10.5 µg/mL)	13.4	–
Cc1nc2c(cnn2-c2ccccc2)c(=O)n1-c1cccc(Cl)c1	> 100000	–	–	–	–	–
